Assay results: publication PMC4944838 (Molecular cell, 2013)
Changes are numbered by the printed parent chain. Each block holds one molecule with its values, some of them ahead of it. Where no end group is shown, it is not given here. [ ]: non-standard residue; d: D form. pT = C[C@@H](OP(=O)(O)O)[C@H](N)C(=O)O

Tests used:
Rad4-BRCT1,2 = molecular target: T1, Rad4-BRCT1,2 (Schizosaccharomyces pombe, UniProt P32372); test: Co-crystallisation with Rad4-BRCT1,2; assay type: binding, S. pombe; settings: co-crystal X-ray structure
T1 sequence (P32372 1-186 limits assumed): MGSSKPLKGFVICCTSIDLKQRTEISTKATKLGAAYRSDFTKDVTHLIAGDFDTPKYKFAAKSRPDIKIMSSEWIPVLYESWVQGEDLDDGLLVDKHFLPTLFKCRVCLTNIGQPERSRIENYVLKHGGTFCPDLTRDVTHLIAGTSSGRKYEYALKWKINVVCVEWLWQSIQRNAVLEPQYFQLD
Method in brief: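 S. pombe Rad4 BRCT1,2 construct expressed in E. coli and purified by affinity tags and conventional column chromatography. Crystals of protein and complexes grown by hanging-drop vapour diffusion. Diffraction data collected from single crystals on a home source or synchrotron. Structures phased by molecular replacement and refined.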

[1] = molecular target: Rad4-BRCT3,4 (BRCT3,4 segment of S. pombe Rad4^TopBP1) (S. pombe) (UniProt P32372); test: fluorescence polarisation
Chain of Rad4-BRCT3,4 (BRCT3,4 segment of S. pombe Rad4^TopBP1) (S. pombe) (P32372 291-494): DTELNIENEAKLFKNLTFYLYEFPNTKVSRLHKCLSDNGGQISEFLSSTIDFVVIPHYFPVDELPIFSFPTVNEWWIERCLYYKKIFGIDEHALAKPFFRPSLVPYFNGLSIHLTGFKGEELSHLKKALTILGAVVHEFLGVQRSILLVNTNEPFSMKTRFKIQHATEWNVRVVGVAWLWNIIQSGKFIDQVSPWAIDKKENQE

[2] = molecular target: Rad4-BRCT1,2 (BRCT1,2 segment of S. pombe Rad4^TopBP1) (S. pombe) (UniProt P32372); test: fluorescence polarisation
[3] = molecular target: Rad4-BRCT1,2 K151E (S. pombe) (UniProt P32372); test: fluorescence polarisation
[4] = molecular target: Rad4-BRCT1,2 K56E (S. pombe) (UniProt P32372); test: fluorescence polarisation
Rad4-BRCT1,2 K56E = molecular target: T2, Rad4-BRCT1,2 K56E (S. pombe, UniProt P32372 1-186, K56E); test: fluorescence polarisation
T2 sequence: T1 sequence (P32372 1-186 limits assumed) with K56E

Rad4-BRCT1,2 K151E = molecular target: T3, Rad4-BRCT1,2 K151E (S. pombe, UniProt P32372 1-186, K151E); test: fluorescence polarisation
T3 sequence: T1 sequence (P32372 1-186 limits assumed) with K151E

Kd [1]: 1900 nM
Molecule: Rad9 C-terminal tail peptide phosphorylated on Thr412

Kd [2]: 500 nM
Kd [3]: 400 nM
Kd [4]: 2200 nM
Molecule: Crb2-pThr187 phosphopeptide, fluorescently labelled

The next lines start with the molecule.

Molecule: 184 – Val Pro Glu pThr Val – 188
site occupancy in co-crystal structure with Rad4-BRCT1,2 (in words) (Rad4-BRCT1,2): peptide molecules bound to both BRCT domains

Molecule: 232 – Val Glu Ser pThr Pro – 236 [Crb2 phosphopeptide (residues 229-241)]
site occupancy in co-crystal structure with Rad4-BRCT1,2 (in words) (Rad4-BRCT1,2): only the BRCT2 site was occupied

Molecule: Rad9 C-terminal tail peptide phosphorylated on Thr412 and Ser423
Kd [1]: 6400 nM

Molecule: Crb2 peptide phosphorylated on both Thr215 and Thr235 (fluorescence polarisation)
Kd [2]: 1970 nM

Molecule: Rad9 C-terminal tail peptide phosphorylated on Ser423
Kd [1]: 8600 nM

Molecule: RVES[pT]PPAFLP (also: fluorescein label, site not given here) [Crb2-pThr235 phosphopeptide, fluorescently labelled]
Kd (Rad4-BRCT1,2 K56E): 11700 nM
Kd (Rad4-BRCT1,2 K151E): 59000 nM
